PubChem BioAssay AID624466 (The Scripps Research Institute Molecular Screening Center, 2012)
Out of some 360,000 compounds screened, about 5,400 (1.5%) were called active.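 The calls were made as follows: active = inhibition above a per-plate cutoff, the mean inhibition of test compounds on that plate plus 3 SD (cut at about 49% in these data); inactive = the rest.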 What follows is part of a selection rich in actives, with near analogues and random picks from the rest.

Target: Trace amine-associated receptor 1 (Homo sapiens) (UniProt Q96RJ0)
Sequence (Q96RJ0 whole entry, looked up): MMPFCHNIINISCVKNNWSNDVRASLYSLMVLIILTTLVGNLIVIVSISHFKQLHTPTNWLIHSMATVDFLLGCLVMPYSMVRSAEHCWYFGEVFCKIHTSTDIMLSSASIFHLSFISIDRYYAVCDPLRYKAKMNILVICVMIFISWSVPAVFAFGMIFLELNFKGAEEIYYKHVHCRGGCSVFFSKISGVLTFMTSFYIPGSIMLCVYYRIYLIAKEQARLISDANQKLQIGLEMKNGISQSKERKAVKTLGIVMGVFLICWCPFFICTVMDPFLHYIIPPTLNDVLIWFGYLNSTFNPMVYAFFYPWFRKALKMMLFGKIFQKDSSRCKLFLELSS
Assay: human TAAR1 antagonists, primary screen, Fluo-8 calcium fluorescence, CHO RD-HGA16 cells (AID 624466);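 also: 0% = DMSO plus EC80 beta-PEA response and 100% = DMSO alone without agonist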
Conditions: CHO RD-HGA16 TAAR1, Fluo-8 calcium fluorescence, antagonist; at 3 µM; hits give high values
Summary of the method: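 Test system – hTAAR1-expressing CHO RD-HGA16 cells, Gα16-coupled · Also added – β-PEA at EC80 concentration, post-compound challenge · Compound – 3 µM, single point · Incubation – dye loading 75 min at 37 °C, then 30 min room temperature · Measured by – Fluo-8 intracellular calcium dye fluorescence, real-time kinetic reads · Benchmarks – vehicle and agonist controls · Replicates – singlicate, one well per test compound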

| Structure (SMILES) | inhibition |
| --- | --- |
| Cc1ccc(-c2noc(CNC(=O)c3ccoc3C)n2)cc1 | -42.9% (inactive) |
| COc1ccc(Br)cc1S(=O)(=O)N1CCN=C1C | -4.85% (inactive) |
| COc1cccc(N2CCN(C(=O)C3CCCN(S(=O)(=O)c4cnc[nH]4)C3)CC2)c1 (stereo unspecified) | -6.44% (inactive) |
| N#Cc1ccc(-c2nc3cc(C#N)c(C#N)cc3nc2-c2ccccc2)cc1C#N | -9.51% (inactive) |
| COc1ccc(CN(C)C(=O)c2cc(-c3ccc(C)cc3C)nc3ccccc23)c(OC)c1OC | 72.6% (active) |
| NC(=O)C1CCN(C(=O)c2ccc3c(=O)n(Cc4cccc(Br)c4)c(=S)[nH]c3c2)CC1 | -0.46% (inactive) |
| CCC(C(=O)OCC(=O)Nc1ccc(C(=O)Nc2ccc(OC)cc2)cc1)c1ccccc1 (stereo unspecified) | 65.6% (active) |
| CCn1c(/C=C/Nc2ccccc2)[n+](CC)c2ccc(C(=O)OCC(F)(F)F)cc21 | -27.5% (inactive) |
| O=C(O)C1C2C=CC(O2)C1C(=O)Nc1ccccn1 (stereo unspecified) | 13.6% (inactive) |
| Cc1ccc([C@@H]2CC=C(C(=O)O)[C@H](c3cccc(Cl)c3)N2S(=O)(=O)c2ccc(C)cc2)cc1 | 29.7% (inactive) |
| OC(c1cc(Cl)cc(Cl)c1)c1ncc(-c2ccccc2C(F)(F)F)[nH]1 (stereo unspecified) | 11.8% (inactive) |
| C[C@H](NC(=O)c1ccccc1)C(=O)OCC(=O)c1c[nH]c2ccccc12 | 52.1% (active) |
| OC(COc1ccccc1)CN1CCN(c2cccc(Cl)c2)CC1 (stereo unspecified) | -33.9% (inactive) |
| O=C1NC[C@@H](CCCCN2CCN(CCc3ccc(O)cc3)C(=O)C2=O)N(CC2CCCCC2)C1=O | 3.12% (inactive) |
| CC(=O)Nc1ccccc1OC(C)C(=O)N1CCC(C)CC1 (stereo unspecified) | -3.93% (inactive) |
| CCc1cccc(CC)c1N1C(=O)CC(Sc2ccccc2N)C1=O (stereo unspecified) | -2.71% (inactive) |
| O=C(Nn1c(-c2ccc(Cl)cc2)nc2ccccc2c1=O)c1cccnc1Cl | 15.6% (inactive) |
| Cc1ccc(OCCC(=O)OCC(=O)N2c3ccccc3NC(=O)C2(C)C)cc1 | 50.6% (active) |
| COc1ccc(CCNCc2c(-c3ccccc3)n(C)c3ccccc23)cc1 | 25% (inactive) |
| COc1ccccc1CCn1cnc(-c2ccccc2)c1C(C)C | 20% (inactive) |
| COc1ccc(NC(=O)c2cc(-c3ccc(C)o3)nc3ccccc23)cc1 | 57.4% (active) |
| O=C(NCCN1CCOCC1)C1CCN(S(=O)(=O)c2ccccc2)CC1 | 1.73% (inactive) |

| Structure (SMILES) | inhibition |
| --- | --- |
| CCCCCc1c(Cc2ccccc2)ncn1CCc1ccccc1OC | 66.2% (active) |
| COc1ccc(C(=O)CCC(=O)Nc2cccnc2)c(OC)c1 | -6.73% (inactive) |
| CCC(C(=O)Nc1c(C)cccc1C)n1c(-c2cc(C)cs2)nc2ccccc21 (stereo unspecified) | -17.6% (inactive) |
| Fc1ccc(NC(=S)N2CCc3[nH]c4ccccc4c3C2)cc1 | 60.8% (active) |
| CCOc1ccc(NC(=O)Nc2ccc(N(C)C(C)=O)cc2)cc1 | 51.5% (active) |
| COc1cc(/C=N/NC(=S)Nc2cccnc2)cc(OC)c1O | -25% (inactive) |
| COc1ccc(OCCNC(=O)c2cc(C3CC3)nc3c2cnn3C(C)C)cc1 | 48.8% (active) |
| Cc1cccc(C)c1NC(=O)CNC(=O)Cc1ccc(Br)cc1 | -2.34% (inactive) |
| O=C(Nc1ccc(N2CCN(C(=O)C3CC3)CC2)cc1)c1cccs1 | 16.4% (inactive) |
| CCC1(C)COC(c2ccc(OC)c(OC)c2)OC1 (stereo unspecified) | -18.6% (inactive) |
| O=C(Nc1ccc(-c2nnc(-c3ccccc3)o2)cc1)c1ccc(Br)o1 | 71% (active) |
| COc1ccc(C(=O)OCC(=O)c2ccc(C)c(S(=O)(=O)N3CCOCC3)c2)cc1OC | 47.7% (inactive) |
| CSCCC(NC(=O)COc1ccccc1)C(=O)OCc1ccc(Cl)cc1 (stereo unspecified) | 22.9% (inactive) |
| COc1ccc(OC)c(CN2C(=O)CCC2(C)c2nnnn2Cc2ccccc2)c1 (stereo unspecified) | -20.4% (inactive) |
| Cc1ccc(-c2ccc(/C=N/NC(=O)CN3CCOCC3)o2)cc1[N+](=O)[O-] | 3.41% (inactive) |
| CCC(C(=O)OCC(=O)Nc1c(Cl)cc(Cl)cc1Cl)c1ccccc1 (stereo unspecified) | 15.1% (inactive) |
| Cc1ccccc1N/C(SCc1ccc(Cl)cc1)=C(/C#N)C(N)=O | -9.21% (inactive) |
| COc1ccc(NC(=O)c2cn(-c3ccccc3)nc2SC)cc1 | -11.6% (inactive) |
| CCCNS(=O)(=O)c1ccc(CCC(=O)N2CCCC2)cc1 | -0.2% (inactive) |
| O=C(c1ccc2ccccc2n1)N1CCN(c2ccccc2Cl)CC1 | 20.4% (inactive) |
| COc1ccc(CCNC(=O)c2ccccc2OCc2ccccc2)cc1 | -1.77% (inactive) |
| Cc1cccc(C)c1NC(=O)C(c1ccc(C(F)(F)F)cc1)n1c(=O)c(-c2ccco2)nc2ccccc21 (stereo unspecified) | -9.78% (inactive) |

| Structure (SMILES) | inhibition |
| --- | --- |
| CCc1nnc(NC(=O)CSc2nnnn2-c2cccc(C(C)=O)c2)s1 | -22.1% (inactive) |
| COc1cccc(N2CCN(CC(=O)Nc3ccnn3C3CCCC3)CC2)c1 | 10.4% (inactive) |
| O=C(O)C1CCCN(S(=O)(=O)c2cccc3cccnc23)C1 (stereo unspecified) | -9.13% (inactive) |
| CNC(=O)c1[nH]cnc1C(=O)N[C@@H](CC(C)C)C(=O)OCc1ccccc1 | 23.5% (inactive) |
| CC(C)N1C(=O)c2ccccc2NC(=O)C1C(=O)NCc1cccs1 (stereo unspecified) | -8.37% (inactive) |
| COC(=O)c1ccccc1SC1CC(=O)N(c2cccc(C)c2)C1=O (stereo unspecified) | -3.32% (inactive) |
| COc1cccc(N(C(=O)C2COc3ccccc3O2)C(C(=O)NC2CCCCC2)c2ccc(O)cc2)c1 (stereo unspecified) | -14.6% (inactive) |
| COc1ccc(-c2nc3cnccn3c2NC(C)(C)CC(C)(C)C)cc1O | 48.6% (active) |
| CC(C)C1Cc2[nH][nH]c(=O)c2C(c2ccc(Cl)cc2)O1 (stereo unspecified) | -21.6% (inactive) |
| CCCCCCCCN1C(=O)[C@@H](CC(=O)NCc2ccc(C)o2)C[C@@]2(C(=O)OC)C1=C[C@H](C(C)(C)C)O[C@@H]2C | -36.1% (inactive) |
| C=CC[C@@H](CC(=O)N[C@H](CO)Cc1ccccc1)C(=O)N[C@H](C)COC(=O)[C@@H](CC=C)Cc1ccc(F)cc1 | 38% (inactive) |
| COC(=O)[C@]12CCCCC=C1N(Cc1cccc3ccccc13)C(=O)[C@H](CC(=O)N1CCOCC1)C2 | 34.8% (inactive) |
| CCOc1cc(C(=O)N2CCc3cc(OC)c(OC)cc3C2)ccc1OC(F)F | -21.9% (inactive) |
| COC(=O)[C@@]12C[C@@H](CC(=O)N3CCC(c4ccccc4)CC3)C(=O)N(Cc3ccccc3)C1=CCC(C)(C)C2 | -13.1% (inactive) |
| C[N+](C)(C)CCNC(=O)c1c[nH]c2ccccc12 | -17.1% (inactive) |
| COc1ccc(NC(=O)C2=CC(c3ccc(OC)c(OC)c3)=NS(=O)(=O)N2C)cc1 | 52.3% (active) |
| Cn1c(C(=O)N2CCC(C(N)=O)CC2)cc2c(=O)n(C)c3ccccc3c21 | -11.2% (inactive) |
| O=C(NCCN1CCOCC1)Nc1cccc(Cl)c1 | -1.82% (inactive) |
| CCCOc1ccc(F)cc1-c1cc(C(=O)NCc2ccc(F)cc2)[nH]n1 | 53.6% (active) |
| Fc1ccc(Cn2nnnc2C(c2cccs2)N2CCCCCC2)cc1 (stereo unspecified) | 50% (active) |
| CCCCNC(=O)C[C@@H]1C[C@@]2(C(=O)OCC)CCC=C2N(Cc2cccc3ccccc23)C1=O | -3.28% (inactive) |
| O=C(Nc1ccccc1)C1CC(=O)n2c(nc3ccccc32)N1 (stereo unspecified) | -8.36% (inactive) |

| Structure (SMILES) | inhibition |
| --- | --- |
| COc1ccc(CC(N)c2csc(NC(=O)NC(c3ccccc3)c3ccccc3)n2)cc1 (stereo unspecified) | 12.4% (inactive) |
| COc1ccc(Cl)cc1N(CC(=O)N/N=C/c1ccc(OCC(N)=O)cc1)S(C)(=O)=O | 6.35% (inactive) |
| Cc1cc(N2CCN(C(=O)OC(C)(C)C)C[C@H]2C)ccc1N1CCN(Cc2ccccc2)[C@H](C)C1 | 8.39% (inactive) |
| COC(=O)C(C(=O)OC)c1ccccc1NS(=O)(=O)c1cccc2ccccc12 | -21.2% (inactive) |
| COC(=O)[C@@]12C[C@@H](CC(=O)NCc3cccc(C(F)(F)F)c3)C(=O)N(Cc3ccco3)C1=CCC(C)(C)C2 | -43.8% (inactive) |
| CS(=O)(=O)c1ccc(-c2nnn(CC(=O)Nc3ccc4c(c3)OCCO4)n2)cc1 | 21% (inactive) |
| COc1cccc(OCc2cc(/C=N/NC(=O)c3nc(Cl)c(Cl)c(N)c3Cl)ccc2OC)c1 | -5% (inactive) |
| O=C(CSc1nc2[nH]c(=O)[nH]c(=O)c2s1)Nc1cccc(F)c1 | -17.1% (inactive) |
| Cc1cccc(NC(=O)c2ccc(S(=O)(=O)N(C)c3ccccc3)cc2)n1 | 27.4% (inactive) |
| COc1ccc(-c2cc(C(=O)N(C)Cc3ccc(OC)c(OC)c3OC)c3ccccc3n2)cc1OC | 78.5% (active) |
| CC(C)c1cc(Cn2c3ccccc3c(=O)n2C(C)Cn2cc(C3CC3)nn2)on1 (stereo unspecified) | -16% (inactive) |
| O=C1c2ccccc2S(=O)(=O)N1CC(O)Cn1c2ccccc2c2ccccc21 (stereo unspecified) | 62.3% (active) |
| COc1ccc(S(=O)(=O)N(CC(=O)NCc2ccco2)c2ccc(F)cc2)cc1 | 57.5% (active) |
| COc1ccc(NC(=O)C2CCCN(S(=O)(=O)c3cccc4cccnc34)C2)cc1OC (stereo unspecified) | 66.5% (active) |
| Cc1ccc(N)cc1CN1CCN(c2ncc(Cc3ccccc3)cn2)CC1 | -11.9% (inactive) |
| COc1ccc(NC(=O)C(c2ccncc2)n2c(=O)c(-c3cc4ccccc4[nH]3)nc3ccccc32)cc1 (stereo unspecified) | -5.75% (inactive) |
| COC(=O)C1=C(C)N(Cc2cccc(C(F)(F)F)c2)C(=NCc2ccccc2)NC1c1ccc(Cl)cc1 (stereo unspecified) | 46% (inactive) |
| Cc1ccc(NC(=O)C(=O)NCc2ccc(/C=N/NC(=O)c3c(C)nc4cc(C)ccn34)o2)cc1 | -9.86% (inactive) |
| Cn1c2ccccc2c(=O)c2c(=O)n(Cc3ccco3)c(COc3ccccc3)nc21 | 62.5% (active) |
| Cc1noc(C)c1NC(=O)Nc1ccc2c(c1)C(=O)N([C@H](C)CO)C[C@H](C)[C@H](CN(C)Cc1ccncc1)OCCCC[C@@H](C)O2 | 8.35% (inactive) |
